{"source": "ChEMBL document CHEMBL1153758", "about": "“Synthesis and anti-osteoporotic evaluation of certain 3-amino-2-hydroxypropoxyisoflavone derivatives” (Eur J Med Chem, 2009)", "key": {"MADS": {"test_system": "MADS", "experiment": "Osteogenic effect on human MADS cells assessed as extracellular matrix calcification at 10 uM after 13 days by using alizarin red S dye", "type": "functional, cell-based", "summary_of_the_method": "(§1)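 Cells were induced in osteo-induction medium (low-glucose DMEM, 10% FBS, 0.1 µM dexamethasone, 10 mM β-glycerophosphate, 100 µM L-ascorbic 2-phosphate) for 7–14 days. Compounds were added at a final 10 µM from 10 mM DMSO stocks (0.1% DMSO), with DMSO-matched controls.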"}, "[1]": {"experiment": "Cytotoxicity against human ADSC at 10 uM after 3 days by MTT assay", "details": "72 h", "summary_of_the_method": "(§2)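 Compounds came from 10 mM DMSO stocks, diluted fresh in medium to a final 10 µM (0.1% DMSO), with vehicle-matched DMSO controls. After treatment, MTT ([…] in PBS) was added for 4 h. Formazan was then dissolved in DMSO for 0.5 h and read at 570 nm, expressed as % of control.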"}, "[2]": {"experiment": "Cytotoxicity against mouse D1 cells at 10 uM after 3 days by MTT assay", "type": "cell-based", "details": "d1, 72 h", "summary_of_the_method": "as §2"}, "D1": {"test_system": "D1", "experiment": "Osteogenic effect on mouse D1 cells assessed as extracellular matrix calcification at 10 uM after 7 days by using alizarin red S dye", "type": "functional, cell-based", "summary_of_the_method": "as §1"}, "MC3T3-E1": {"test_system": "MC3T3-E1", "experiment": "Osteogenic effect on mouse MC3T3-E1 cells assessed as extracellular matrix calcification at 10 uM after 12 days by using alizarin red S dye", "type": "functional, cell-based", "summary_of_the_method": "as §1"}, "RAW264.7 [3]": {"test_system": "RAW264.7", "experiment": "Antiosteoporotic activity in mouse RAW264.7 cells assessed as inhibition of RANKL-stimulated osteoclastogenesis by TRAP assay", "type": "functional, cell-based", "details": "for EC50: read-out: ED50 (the source's name)", "summary_of_the_method": "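RAW 264.7 cells were seeded at 10^3 cells per well with 100 ng/mL RANKL and cultured 5 days at 37 °C in 5% CO2, with fresh RANKL-containing medium added on day 3. TRAP activity was read as conversion of 4 mmol/L α-naphthyl phosphate to α-naphthol in the presence of 2 mol/L L-tartrate, by absorbance at 405 nm.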"}, "[4]": {"experiment": "Selectivity ratio for osteogenic effect of 3-(4-(3-(cyclohexylamino)-2-hydroxypropoxy)phenyl)-7-methoxy-4H-chromen-4-one on MC3T3-E1 cells to osteogenic effect of ipriflavone on MC3T3-E1 cells", "type": "functional, Mus musculus"}, "RAW264.7 [5]": {"test_system": "RAW264.7", "experiment": "Cytotoxicity against mouse RAW264.7 cells at 10 uM after 3 days by MTT assay", "type": "cell-based", "details": "raw264.7, 72 h", "summary_of_the_method": "as §2"}, "[6]": {"test_system": "adipose-derived stem cells (Homo sapiens)", "experiment": "Cytotoxicity against human adipose-derived stem cells assessed as decrease in cell viability", "details": "hADSC"}, "[7]": {"experiment": "Selectivity ratio for osteogenic effect of 3-(3,4-dimethoxyphenyl)-7-(oxiran-2-ylmethoxy)-4H-chromen-4-one on MC3T3-E1 cells to osteogenic effect of ipriflavone on MC3T3-E1 cells", "type": "functional, Mus musculus"}}, "note": "The source made the active and inactive calls. The rule behind the calls is not given here.", "data": [{"smiles": "CC(C)Oc1ccc2c(=O)c(-c3ccccc3)coc2c1", "note": "[IPRIFLAVONE]", "values": [{"measurement": "Activity", "setting": "MADS", "value": "Active"}, {"measurement": "Activity", "setting": "[1]", "value": "Non-toxic"}]}, {"smiles": "COc1ccc2c(=O)c(-c3ccc(OCC(O)CNC4CCCCC4)cc3)coc2c1", "note": "(stereo not given)", "values": [{"measurement": "Activity", "setting": "[2]", "value": "Non-toxic"}, {"measurement": "Activity", "setting": "MADS", "value": "Active"}, {"measurement": "Activity", "setting": "D1", "value": "Active"}, {"measurement": "Activity", "setting": "MC3T3-E1", "value": "Active"}, {"measurement": "EC50", "setting": "RAW264.7 [3]", "value": 2.28, "unit": "µM"}, {"measurement": "Selectivity ratio", "setting": "[4]", "value": 10}, {"measurement": "Activity", "setting": "[1]", "value": "Non-toxic"}, {"measurement": "Activity", "setting": "RAW264.7 [5]", "value": "Non-toxic"}]}, {"smiles": "O=C(c1ccc(OCCN2CCCCC2)cc1)c1c(-c2ccc(O)cc2)sc2cc(O)ccc12", "note": "[RALOXIFENE]", "values": [{"measurement": "Activity", "setting": "MADS", "value": "Active"}, {"measurement": "Activity", "setting": "[1]", "value": "Non-toxic"}]}, {"smiles": "COc1ccc(-c2coc3cc(OCC(O)CNC4CCCCC4)ccc3c2=O)cc1OC", "note": "(stereo not given)", "values": [{"measurement": "IC50", "setting": "RAW264.7 [3]", "value": 4.17, "unit": "µM"}]}, {"smiles": "COc1ccc2c(=O)c(-c3ccc(OCC(O)CNC4CC4)cc3)coc2c1", "note": "(stereo not given)", "values": [{"measurement": "IC50", "setting": "RAW264.7 [3]", "value": 4.85, "unit": "µM"}]}, {"smiles": "COc1ccc(-c2coc3cc(OCC4CO4)ccc3c2=O)cc1OC", "note": "(stereo not given)", "values": [{"measurement": "Activity", "setting": "[2]", "value": "Non-toxic"}, {"measurement": "Activity", "setting": "MADS", "value": "Active"}, {"measurement": "Activity", "setting": "D1", "value": "Active"}, {"measurement": "Activity", "setting": "MC3T3-E1", "value": "Active"}, {"measurement": "Activity", "setting": "[6]", "value": 60, "unit": "%"}, {"measurement": "IC50", "setting": "RAW264.7 [3]", "value": 0.56, "unit": "µM"}, {"measurement": "EC50", "setting": "RAW264.7 [3]", "value": 0.56, "unit": "µM"}, {"measurement": "Selectivity ratio", "setting": "[7]", "value": 10}, {"measurement": "Activity", "setting": "RAW264.7 [5]", "value": "Non-toxic"}]}, {"smiles": "COc1ccc2c(=O)c(-c3ccc(OCC4CO4)cc3)coc2c1", "note": "(stereo not given)", "values": [{"measurement": "IC50", "setting": "RAW264.7 [3]", "value": 6.39, "unit": "µM"}]}, {"smiles": "O=c1cc(-c2ccccc2)oc2cc(O)c(O)c(O)c12", "note": "[BAICALEIN]", "values": [{"measurement": "IC50", "setting": "RAW264.7 [3]", "value": 13, "unit": "µM"}]}]}
